Results on one molecule are retold here after ChEMBL document CHEMBL3808358, “Rational Design of Small Peptides for Optimal Inhibition of Cyclooxygenase-2: Development of a Highly Effective Anti-Inflammatory Agent” (J Med Chem, 2016).

Calls of active or inactive are those of the source. The calls are words filed in the database; no cut-off is given here. Residues, ends and D or L forms follow the SMILES beside them.

In data set [1] the target is T1, Prostaglandin G/H synthase 1 (Ovis aries, UniProt P05979).
T1 sequence (P05979 whole entry): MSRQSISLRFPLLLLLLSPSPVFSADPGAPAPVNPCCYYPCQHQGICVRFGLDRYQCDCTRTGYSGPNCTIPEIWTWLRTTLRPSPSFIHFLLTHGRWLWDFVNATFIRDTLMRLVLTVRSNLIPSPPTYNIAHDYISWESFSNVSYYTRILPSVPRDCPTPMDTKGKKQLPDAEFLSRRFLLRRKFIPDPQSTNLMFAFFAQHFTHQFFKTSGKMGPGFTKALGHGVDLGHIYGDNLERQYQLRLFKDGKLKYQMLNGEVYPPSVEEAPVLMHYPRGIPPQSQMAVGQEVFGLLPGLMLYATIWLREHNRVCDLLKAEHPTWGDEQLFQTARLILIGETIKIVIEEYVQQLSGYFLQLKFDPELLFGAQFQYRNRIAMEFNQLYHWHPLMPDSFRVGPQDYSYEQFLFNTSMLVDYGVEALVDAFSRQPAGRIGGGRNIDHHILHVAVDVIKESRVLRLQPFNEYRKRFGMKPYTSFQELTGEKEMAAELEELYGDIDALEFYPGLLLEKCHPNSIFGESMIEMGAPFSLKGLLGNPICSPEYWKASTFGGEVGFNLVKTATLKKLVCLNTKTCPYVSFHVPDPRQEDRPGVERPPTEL
In words: Inhibition of ovine COX1 assessed as reduction in PGH2-derived PGF2alpha using arachidonic acid as substrate preincubated for 10 mins followed by substrate addition measured after 2 mins by enzyme immunoassay. A digest of the protocol:
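Ovine COX-1 and human recombinant COX-2 with heme are preincubated with inhibitor for 10 min at 37 °C. Arachidonic acid is then added for 2 min at 37 °C. Prostaglandins are quantified by competitive AChE-tracer EIA, read at 420 nm. Four concentrations (10^-5 to 10^-8 M) are tested in triplicate. IC50 is taken from the dose-response curve of the mean % inhibition.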

The target of data set [2] is T2, Prostaglandin G/H synthase 2 (Homo sapiens, UniProt P35354).
T2 sequence (P35354 whole entry): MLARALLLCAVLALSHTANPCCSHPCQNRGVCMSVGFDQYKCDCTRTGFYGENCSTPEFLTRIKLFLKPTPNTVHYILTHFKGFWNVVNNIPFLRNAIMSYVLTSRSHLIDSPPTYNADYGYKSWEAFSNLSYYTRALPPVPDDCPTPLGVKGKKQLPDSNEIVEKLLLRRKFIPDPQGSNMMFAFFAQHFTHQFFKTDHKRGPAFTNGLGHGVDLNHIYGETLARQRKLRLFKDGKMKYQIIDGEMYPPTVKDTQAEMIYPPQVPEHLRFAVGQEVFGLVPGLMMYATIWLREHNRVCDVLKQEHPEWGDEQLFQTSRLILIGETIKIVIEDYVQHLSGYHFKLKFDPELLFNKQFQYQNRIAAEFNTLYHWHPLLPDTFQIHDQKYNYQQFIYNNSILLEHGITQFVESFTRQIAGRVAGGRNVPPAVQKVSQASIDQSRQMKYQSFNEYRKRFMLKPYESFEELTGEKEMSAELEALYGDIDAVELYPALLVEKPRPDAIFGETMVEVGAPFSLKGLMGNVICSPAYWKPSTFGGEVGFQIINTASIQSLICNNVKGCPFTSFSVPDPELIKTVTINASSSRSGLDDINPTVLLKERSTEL
In words: Inhibition of human recombinant COX2 assessed as reduction in PGH2-derived PGF2alpha using arachidonic acid as substrate preincubated for 10 mins followed by substrate addition measured after 2 mins by enzyme immunoassay.

For data set [3], the system named is Mus musculus. In words: Analgesic activity in Swiss albino mouse assessed as reduction in formalin-induced paw flinches in neurogenic phase at 5 mg/kg, ip dosed 30 mins before formalin injection measured up to 5 mins. It is filed as functional, organism-based. Put shortly: (§1)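 Swiss albino mice of either sex (25-35 g). 20 μL of 2% formalin is injected into the plantar surface of the right hind paw 30 min after treatment. Hind paw flinches are counted for the neurogenic phase (0-5 min) and the inflammatory phase (15-30 min). Results are given as mean ± SEM.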

For data set [4], the target named is Prostaglandin G/H synthase 1 (Homo sapiens) (UniProt P23219). In words: Inhibition of COX1 in healthy human whole blood assessed as calcium ionophore A23187-stimulated TXB2 level at 1 uM preincubated for 60 mins followed by A23187 addition measured after 30 mins by ELISA. It is filed as tissue-based. Put shortly:
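Fresh venous blood from a healthy volunteer is collected in EDTA. 1 mL samples receive compound, indomethacin or DMSO vehicle (final 1 μM). After 60 min, A23187 is added (final 50 μM). After 30 min, samples are centrifuged at 4 °C and TxB2 in plasma is measured by ELISA, read at 420 nm. Samples are run in duplicate.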

Data set [5] deals with Mus musculus. In words: Analgesic activity in Swiss albino mouse assessed as reduction in capsaicin-induced paw licking at 5 to 10 mg/kg, ip dosed 30 mins before capsaicin injection measured for 10 mins. It is filed as functional, organism-based. Put shortly: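 Swiss albino mice of either sex (25-35 g), kept at 22 ± 2 °C on a 12 h light/dark cycle with free food and water. 5 animals per group. Capsaicin (1.6 μg in 20 μL) is injected into the plantar surface of the hind paw. Pain is scored as the number of paw lickings over 10 min.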

Data set [6] deals with Mus musculus. In words: Acute toxicity in Swiss albino mouse assessed as structural abnormality in myocardium up to 2000 mg/kg, po administered as single dose through gavage measured after 14 days by haematoxylin and eosin staining based assay. It is filed as organism-based. As to conditions: in vivo, 336 h. Put shortly:
(§2)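 Mice given vehicle or 50, 300 or 2000 mg Kg⁻¹ after 4 h fasting, three per group, following OECD 2001 guidance. At 14 days, one control animal and one 2000 mg Kg⁻¹ animal were sacrificed. Myocardium, liver and kidney were examined histologically by H and E staining.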

Data set [7] has as its system Mus musculus. In words: Acute toxicity in Swiss albino mouse assessed as structural abnormality in liver up to 2000 mg/kg, po administered as single dose through gavage measured after 14 days by haematoxylin and eosin staining based assay. It is filed as organism-based. The conditions noted are these: in vivo, 336 h. A digest of the protocol:
as §2

Data set [8] has as its system Mus musculus. In words: Analgesic activity in Swiss albino mouse assessed as reduction in capsaicin-induced paw licking at 5 to 10 mg/kg, ip dosed 30 mins before capsaicin injection measured for 10 mins in presence of substance P pre-treated 30 mins before compound dosing. It is filed as functional, organism-based. Put shortly: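 Mice of either sex (25-35 g), 5 per group. The modulator is given 30 min before the test compound, and capsaicin 30 min after that: substance P 10 µg/kg, L-arginine 40 mg/kg, L-NAME 20 mg/kg, veratrine 125 µg/kg, A23187 20 µg/kg, glipizide 30 µg/kg. Capsaicin is 1.6 μg in 20 μL intraplantar. Paw lickings are counted for 10 min.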

For data set [9], the system named is Mus musculus. In words: Analgesic activity in Swiss albino mouse assessed as reduction in formalin-induced paw flinches in inflammatory phase at 5 mg/kg, ip dosed 30 mins before formalin injection measured after 15 to 30 mins. It is filed as functional, organism-based. Put shortly: as §1
Data set [10] deals with Mus musculus. In words: Antiinflammatory activity in Swiss albino mouse assessed as reduction in carrageenan-induced paw edema by measuring paw thickness at 5 mg/kg, ip dosed 30 mins before carrageenan injection measured up to 300 mins by vernier calliper method relative to control. It is filed as functional. (In general: In the carrageenan paw model, swelling and tenderness develop within hours.)

Chain of Prostaglandin G/H synthase 1 (Homo sapiens) (P23219 whole entry): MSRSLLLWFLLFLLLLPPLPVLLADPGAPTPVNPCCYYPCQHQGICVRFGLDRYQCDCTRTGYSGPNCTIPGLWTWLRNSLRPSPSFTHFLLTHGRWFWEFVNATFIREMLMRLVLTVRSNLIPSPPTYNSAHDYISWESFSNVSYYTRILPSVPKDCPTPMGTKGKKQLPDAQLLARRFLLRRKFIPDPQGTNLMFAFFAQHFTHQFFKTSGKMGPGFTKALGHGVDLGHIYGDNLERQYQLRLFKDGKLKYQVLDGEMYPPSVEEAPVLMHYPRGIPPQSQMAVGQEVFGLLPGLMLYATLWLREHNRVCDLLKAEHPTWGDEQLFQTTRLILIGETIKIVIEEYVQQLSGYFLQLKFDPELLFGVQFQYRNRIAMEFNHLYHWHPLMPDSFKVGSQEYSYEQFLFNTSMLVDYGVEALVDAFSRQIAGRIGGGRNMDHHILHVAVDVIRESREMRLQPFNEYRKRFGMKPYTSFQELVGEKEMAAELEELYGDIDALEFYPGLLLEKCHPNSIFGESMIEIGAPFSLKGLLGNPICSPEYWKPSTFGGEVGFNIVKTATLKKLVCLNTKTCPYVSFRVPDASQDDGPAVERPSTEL

As to `COC(=O)[C@H](CC(C)C)NC(=O)[C@H](Cc1ccccc1)NC(=O)CNC(=O)CN` (H-GGFL-OMe), the IC50 (as a rule, the concentration needed to halve the response being measured) in [1] was found to be 6 µM; in data set [2], 0.06 µM. Also, the outcome with Mus musculus [3] and with Mus musculus [8] was inactive. The figures for the Activity (in data set [4]; in the data set on Mus musculus [6]; in the data set with Mus musculus [7]) were 5.8 ng/mL, “Non-toxic” and “Non-toxic”, respectively. Besides, the result in the data set on Mus musculus [5] and in the data set with Mus musculus [9] was Active. Also, the inhibition in vivo (as a rule, the relative decrease from the control value, in per cent) at 5 mg/kg in the data set on Mus musculus [10] came out at 60%.
